# Activity calls are given as the source filed them. No cut-off for these calls is given here.
# How the values were obtained:
# A-375 = test: Antiproliferative activity against human A375 cells assessed as inhibition of cell proliferation after 48 hrs by MTT assay; type: functional, cell-based; details: A-375, 48 h
# How it was run: (§1)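 Cells grown at 37 °C in humidified 5% CO2. K562, C26 and HCT lines in RPMI-1640; other lines in DMEM; both media with 10% FBS, penicillin and streptomycin. 1000 cells/well seeded, incubated overnight, then compound at various doses for 48 h. MTT added for 4 h, formazan dissolved in DMSO, absorbance read at 590 nm. IC50 from dose–response curves, mean ± SEM of at least three independent experiments.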
# HepG2 = test: Antiproliferative activity against human HepG2 cells assessed as inhibition of cell proliferation after 48 hrs by MTT assay; type: functional, cell-based; how it was run: as §1
# K562 = test: Antiproliferative activity against human K562 cells assessed as inhibition of cell proliferation after 48 hrs by MTT assay; type: functional, cell-based; details: K562, 48 h; how it was run: as §1
# Mus musculus [1] = test: Toxicity in mouse C26 cells xenografted Balb/C mouse assessed as mortality level at 5 mg/kg, iv dosed every 4 days for 4 days; type: organism-based; design: dose 5 mg/kg, route intravenous; details: in vivo, 96 h
# How it was run: (§2)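 Female Balb/C or athymic nude mice, 5−6 weeks old, implanted sc in the right flank/armpit with 5 × 10^6 cells in HBSS. Once tumors reached 100 mm3, mice were randomized (6 per group) and dosed with vehicle (2.5% Tween-80, 2.5% ethanol) or drug. Toxicity signs and mortality observed daily. Body weight and caliper tumor volume measured every 2 days.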
# AGS = test: Antiproliferative activity against human AGS cells assessed as inhibition of cell proliferation after 48 hrs by MTT assay; type: functional, cell-based; how it was run: as §1
# MCF7 = test: Antiproliferative activity against human MCF7 cells assessed as inhibition of cell proliferation after 48 hrs by MTT assay; type: functional, cell-based; details: MCF7, 48 h; how it was run: as §1
# NCI-H358 = test: Antiproliferative activity against human NCI-H358 cells assessed as inhibition of cell proliferation after 48 hrs by MTT assay; type: functional, cell-based; details: NCI-H358, 48 h; how it was run: as §1
# Mus musculus [2] = test: Toxicity in mouse C26 cells xenografted Balb/C mouse assessed as body weight changes at 5 mg/kg, iv dosed every 4 days for 4 days; type: organism-based; design: dose 5 mg/kg, route intravenous; details: in vivo, 96 h
# How it was run: (§3)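 Xenografts: 5 × 10^6 tumour cells injected sc in right armpit/flank of 5−6-week-old female mice; at 100 mm3 tumour volume, randomized (6 per group) and dosed in vehicle of 2.5% Tween-80 and 2.5% ethanol; body weights and caliper tumour volumes recorded every 2 days, toxicity signs and mortality daily.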
# [3] = Antiproliferative activity against mouse C26 cells assessed as inhibition of cell proliferation after 48 hrs by MTT assay; type: functional, cell-based; details: C26, 48 h; how it was run: as §1
# U-251 = test: Antiproliferative activity against human U251 cells assessed as inhibition of cell proliferation after 48 hrs by MTT assay; type: functional, cell-based; details: U-251, 48 h; how it was run: as §1
# Mus musculus [4] = test: Toxicity in cisplatin-resistant human […] cells xenografted Balb/C mouse assessed as body weight changes at 5 mg/kg, iv dosed every 4 days for 4 days; type: organism-based, A2780cisR; design: dose 5 mg/kg, route intravenous; details: in vivo, 96 h; how it was run: as §3
# [5] = Antiproliferative activity against taxol resistant human HCT8 cells assessed as inhibition of cell proliferation after 48 hrs by MTT assay; type: functional, cell-based; details: HCT-8, 48 h; how it was run: as §1
# [6] = Antiproliferative activity against human HCT15 cells assessed as inhibition of cell proliferation after 48 hrs by MTT assay; type: functional, cell-based; details: HCT-15, 48 h; how it was run: as §1
# Mus musculus [7] = test: Toxicity in cisplatin-resistant human […] cells xenografted Balb/C mouse assessed as mortality level at 5 mg/kg, iv dosed every 4 days for 4 days; type: organism-based, A2780cisR; design: dose 5 mg/kg, route intravenous; details: in vivo, 96 h; how it was run: as §2
# [8] = Antiproliferative activity against human DLD1 cells assessed as inhibition of cell proliferation after 48 hrs by MTT assay; type: functional, cell-based; details: DLD-1, 48 h; how it was run: as §1
# [9] = Antiproliferative activity against human A2780S cells assessed as inhibition of cell proliferation after 48 hrs by MTT assay; type: functional, cell-based; details: A2780, 48 h
# How it was run: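 Cells grown in DMEM with 10% FBS, penicillin/streptomycin at 37 °C, 5% CO2. 1000 cells/well seeded, incubated overnight, then exposed to various doses for 48 h. MTT added for 4 h, formazan dissolved in DMSO, absorbance read at 590 nm. IC50 = concentration inhibiting proliferation by 50%, mean ± SEM of dose–response curves from at least three independent experiments.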
# [10] = Antitumor activity against cisplatin-resistant human […] cells xenografted in Balb/C mouse assessed as tumor mass changes at 5 mg/kg, iv dosed every 4 days for 4 days; type: functional, A2780cisR
# How it was run: (§4)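 Female Balb/c or athymic nude mice, 5–6 weeks old. 5 × 10^6 cells in HBSS implanted sc in the right flank/armpit. Treatment began at tumor volume 100 mm3, 6 mice per group; vehicle was 2.5% Tween-80 and 2.5% ethanol. Tumor volume (π/6 × L × W²) and body weight measured every 2 days. Inhibition = (1 − treated/control tumor weight) × 100%.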
# [11] = Antitumor activity against mouse C26 cells xenografted in Balb/C mouse assessed as tumor mass changes at 5 mg/kg, iv dosed every 4 days for 4 days; type: functional; how it was run: as §4
# [12] = Antiproliferative activity against taxol resistant human […] cells assessed as inhibition of cell proliferation after 48 hrs by MTT assay; type: functional, cell-based; details: A2780, 48 h; how it was run: as §1
# Tubulin (Homo sapiens) [13] = target: T1, Tubulin (Homo sapiens) (UniProt P68371+Q9H4B7+P0DPH7+P68366+Q13509+Q71U36+P04350+Q3ZCM7+P07437+P68363+Q9BQE3+Q6PEY2+Q13885+Q9BVA1+Q9BUF5); test: Inhibition of tubulin polymerization in human HepG2 cells assessed as spindle formation alterations at 1 uM after 24 hrs by immunofluorescence assay; type: cell-based
# How it was run: (§5)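 HepG2 cells seeded overnight, then given 1 μM compound or DMSO for 24 h; methanol-fixed, blocked 45 min in 5% BSA/PBS, α-tubulin primary antibody overnight at 4 °C, fluorescent secondary 1 h, DAPI nuclear counterstain; microtubules and spindles imaged by fluorescence microscopy.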
# HUVEC [14] = test: Antivascular activity in HUVECs assessed as inhibition of cell migration incubated for 20 hrs by phase contrast microscopy based wound healing migration assay; type: functional; details: Homo sapiens
# How it was run: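 HUVECs grown to confluence in DMEM, then serum-starved for 16 h. Monolayer scratched with a pipet tip and washed with PBS. Serum-free DMEM with vehicle or 50, 100 or 500 nM compound added. Imaged after 20–24 h; migrated cells counted manually and expressed relative to vehicle wells; t-test.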
# Tubulin (Homo sapiens) [15] = target: T1, Tubulin (Homo sapiens); test: Inhibition of tubulin polymerization in human HepG2 cells assessed as abnormal mitotic spindles at 1 uM after 24 hrs by immunofluorescence assay; type: cell-based; how it was run: as §5
# Tubulin (Homo sapiens) [16] = target: T1, Tubulin (Homo sapiens); test: Inhibition of tubulin (unknown origin) polymerization pre-incubated for 5 mins by spectrophotometry; type: protein-complex assay
# Tubulin (Homo sapiens) [17] = target: T1, Tubulin (Homo sapiens); test: Inhibition of tubulin polymerization in human HepG2 cells assessed as multiple tubulin bundles at 1 uM after 24 hrs by immunofluorescence assay; type: cell-based; how it was run: as §5
# Tubulin (Homo sapiens) [18] = target: T1, Tubulin (Homo sapiens); test: Inhibition of tubulin polymerization in human HepG2 cells assessed as microtubule polymerization alterations at 1 uM after 24 hrs by immunofluorescence assay; type: cell-based; how it was run: as §5
# HUVEC [19] = test: Antivascular activity in HUVECs assessed as disruption of capillary-like tubes at 50 to 500 nM incubated for 6 hrs by matrigel based tube formation assay; type: functional, cell-based; details: Homo sapiens
# How it was run: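 HUVECs (2−4 × 10^4) in DMEM seeded on Matrigel polymerized at 37 °C for 30 min. Treated with 50, 100 or 500 nM compound or vehicle at 37 °C. Capillary networks photographed after 6 h and quantified; significance by t-test.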
# [20] = Solubility in PBS solution by nephelometry; type: physicochemical
# How it was run: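 Maximum soluble concentration in PBS, determined by nephelometry.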
Compound,IC50 (A-375),"IC50 (HepG2; Homo sapiens, HepG2, 48 h)",IC50 (K562),other results
COc1ccc(/C=C/C(=O)c2ccc(OC)c3c2OC(C)(C)C=C3)cc1NS(=O)(=O)Cc1ccccc1,2000 nM,> 2000 nM,> 2000 nM,
COc1ccc(/C=C/C(=O)c2ccc(OC)c3c2OC(C)(C)C=C3)cc1NCc1ccccc1,790 nM,970 nM,1860 nM,
COc1ccc(/C=C/C(=O)c2ccc(OC)c3c2OC(C)(C)C=C3)cc1NC(=O)[C@@H](C)N,360 nM,110 nM,220 nM,
COc1ccc(/C=C/C(=O)c2ccc(OC)c3c2OC(C)(C)C=C3)cc1NC(=O)CN,700 nM,280 nM,890 nM,
COc1ccc(/C=C/C(=O)c2ccc(OC)c3c2OC(C)(C)C=C3)cc1NS(=O)(=O)c1ccc(C)cc1,> 2000 nM,> 2000 nM,> 2000 nM,
CC(=O)O[C@H]1C(=O)[C@@]2(C)[C@H]([C@H](OC(=O)c3ccccc3)[C@]3(O)C[C@H](OC(=O)[C@H](O)[C@@H](NC(=O)c4ccccc4)c4ccccc4)C(C)=C1C3(C)C)[C@]1(OC(C)=O)CO[C@@H]1C[C@@H]2O [PACLITAXEL],,38 nM,,Activity (Mus musculus [1]): Non-toxic; IC50 (AGS): 8 nM; IC50 (MCF7): 132 nM; IC50 (NCI-H358): 2 nM; Activity (Mus musculus [2]): -3.7%; IC50 [3]: 210 nM; IC50 (U-251): 23 nM; Activity (Mus musculus [4]): -5.6%; IC50 [5]: 266 nM; IC50 [6]: 24 nM; Activity (Mus musculus [7]): Non-toxic; IC50 [8]: 16 nM; IC50 [9]: 4 nM; Activity [10]: 69%; Activity [11]: 76%; IC50 [12]: 107 nM
C=CC(=O)Nc1cc(/C=C/C(=O)c2ccc(OC)c3c2OC(C)(C)C=C3)ccc1OC,1120 nM,840 nM,1120 nM,
C#CCNc1cc(/C=C/C(=O)c2ccc(OC)c3c2OC(C)(C)C=C3)ccc1OC,1600 nM,1640 nM,1580 nM,
CCCCC(=O)Nc1cc(/C=C/C(=O)c2ccc(OC)c3c2OC(C)(C)C=C3)ccc1OC,1590 nM,1300 nM,1160 nM,
COc1ccc(/C=C/C(=O)c2ccc(OC)c3c2OC(C)(C)C=C3)cc1N,,,,inhibition (Tubulin (Homo sapiens) [13]): Active; inhibition (HUVEC [14]): Dose-dependent effect; inhibition (Tubulin (Homo sapiens) [15]): Active; inhibition (Tubulin (Homo sapiens) [16]): Dose-dependent effect; inhibition (Tubulin (Homo sapiens) [17]): Active; inhibition (Tubulin (Homo sapiens) [18]): Active; inhibition (HUVEC [19]): Dose-dependent effect
CNc1cc(/C=C/C(=O)c2ccc(OC)c3c2OC(C)(C)C=C3)ccc1OC,> 2000 nM,> 2000 nM,> 2000 nM,
COc1ccc(/C=C/C(=O)c2ccc(OC)c3c2OC(C)(C)C=C3)cc1N(CC=C(C)C)CC=C(C)C,> 2000 nM,> 2000 nM,1500 nM,
COc1ccc(/C=C/C(=O)c2ccc(OC)c3c2OC(C)(C)C=C3)cc1N.CS(=O)(=O)O,,,,IC50 (HepG2; hepg2): 10 nM; solubility kinetic [20]: 50 µg/mL
